Test results taken from ChEMBL document CHEMBL1177876, “Design and synthesis of 10-alkoxy-5, 6-dihydro-triazolo[4,3-d]benzo[f][1,4]oxazepine derivatives with anticonvulsant activity” (Eur J Med Chem, 2010).
Active and inactive are the calls of the source.

Tests used:
Mus musculus [1] = assay: Anticonvulsant activity in mouse assessed as protection against maximal electroshock-induced seizures at 30 mg/kg, ip measured after 4 hrs; format: functional, organism-based; parameters: dose 30 mg/kg
Summary of the method: (§1)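 Phase-I MES screen in KunMing mice, 18–22 g. Compounds dissolved in DMSO and given i.p. at 30, 100 or 300 mg/kg. The MES test followed the NIH ADD protocol and was read at 0.5 h and 4 h after dosing. Six mice per group, scored as number protected/number tested.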

Mus musculus [2] = assay: Anticonvulsant activity in ip dosed mouse assessed as protection against maximal electroshock-induced seizures; format: functional
Summary of the method: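 KunMing mice, 18–22 g, compounds in DMSO, given i.p. at a range of doses, groups of 10. MES test per NIH ADD program. Read-out was seizure protection, with at least three points in the 10–90% range.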

Mus musculus [3] = species on record: Mus musculus; assay: Protective index, ratio of TD50 for mouse by rotarod test to ED50 for mouse by MES test; format: functional
Mus musculus [4] = assay: Anticonvulsant activity in mouse assessed as protection against maximal electroshock-induced seizures at 300 mg/kg, ip measured after 4 hrs; format: functional, organism-based; parameters: dose 300 mg/kg; summary of the method: as §1
[5] = Neurotoxicity in ip dosed mouse assessed as time spent on rotarod by rotarod test; format: toxicity, organism-based; conditions: in vivo
Summary of the method: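 Rotarod neurotoxicity in KunMing mice, 18–22 g, compounds in DMSO given i.p. Mice were pretrained on a 3.2 cm diameter rod at 10 rpm. Toxicity was defined as failure to stay on the rod for at least 1 min in each trial.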

Mus musculus [6] = assay: Anticonvulsant activity in mouse assessed as protection against maximal electroshock-induced seizures at 100 mg/kg, ip measured after 4 hrs; format: functional, organism-based; parameters: dose 100 mg/kg; summary of the method: as §1
Mus musculus [7] = assay: Anticonvulsant activity in mouse assessed as protection against maximal electroshock-induced seizures at 10 mg/kg, ip measured after 4 hrs; format: functional, organism-based; parameters: dose 10 mg/kg
Mus musculus [8] = assay: Anticonvulsant activity in mouse assessed as protection against maximal electroshock-induced seizures at 100 mg/kg, ip measured after 0.5 hrs; format: functional, organism-based; parameters: dose 100 mg/kg; summary of the method: as §1
Mus musculus [9] = assay: Anticonvulsant activity in mouse assessed as protection against maximal electroshock-induced seizures at 10 mg/kg, ip measured after 0.5 hrs; format: functional, organism-based; parameters: dose 10 mg/kg
Mus musculus [10] = assay: Anticonvulsant activity in mouse assessed as bicuculline-induced clonic seizures at 30 mg/kg, ip administered 30 mins before bicuculline challenge measured after 0.5 hrs; format: functional; conditions: route intraperitoneal
Summary of the method: (§2)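 Bicuculline 2.7 mg/kg sc, injected 15–45 min after preparation, given 30 min after 30 mg/kg i.p. test compound. Mice, 10 per group, were isolated and watched for at least 30 min for clonic and tonic seizures and lethality.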

Mus musculus [11] = assay: Anticonvulsant activity in mouse assessed as thiosemicarbazide-induced clonic seizures at 30 mg/kg, ip administered 30 mins before thiosemicarbazide challenge measured after 2.5 hrs; format: functional; conditions: route intraperitoneal
Summary of the method: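 Thiosemicarbazide challenge, 50 mg/kg i.p., given 30 min after 30 mg/kg i.p. test compound. Mice, 10 per group, were caged individually and observed for 2.5 h. Clonic and tonic seizures and lethality were recorded.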

Mus musculus [12] = assay: Anticonvulsant activity in mouse assessed as 3-mercaptopropionic acid-induced tonic seizures at 30 mg/kg, ip administered 30 mins before 3-mercaptopropionic acid challenge measured after 0.5 hrs; format: functional; conditions: route intraperitoneal
Summary of the method: (§3)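 KunMing mice (18–22 g) in groups of 10 received the test agent, dissolved in DMSO, i.p. 30 min before challenge. The challenge was 3-mercaptopropionic acid, 60 mg/kg in saline, given s.c. Mice were then held in individual cages and observed for 0.5 h for seizures and death.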

Mus musculus [13] = assay: Anticonvulsant activity in mouse assessed as pentylenetetrazole-induced clonic seizures at 30 mg/kg, ip administered 30 mins before pentylenetetrazole challenge measured after 0.5 hrs; format: functional; conditions: route intraperitoneal
Mus musculus [14] = assay: Anticonvulsant activity in mouse assessed as 3-mercaptopropionic acid-induced clonic seizures at 30 mg/kg, ip administered 30 mins before 3-mercaptopropionic acid challenge measured after 0.5 hrs; format: functional; conditions: route intraperitoneal
Summary of the method: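 Mice, 10 per group, dosed i.p. with 30 mg/kg. 30 min later they received 3-mercaptopropionic acid 60 mg/kg sc in saline. Each mouse was observed alone for 0.5 h for seizures.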

Mus musculus [15] = assay: Anticonvulsant activity in mouse assessed as thiosemicarbazide-induced tonic seizures at 30 mg/kg, ip administered 30 mins before thiosemicarbazide challenge measured after 2.5 hrs; format: functional; conditions: route intraperitoneal
Summary of the method: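 Mice (KunMing, 18–22 g, n = 10 per group) were pretreated i.p. with compound in DMSO. After 30 min, thiosemicarbazide was given at 50 mg/kg i.p. Animals were caged individually and observed for 2.5 h, and the number of clonic seizures, tonic seizures and deaths was recorded.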

Mus musculus [16] = assay: Anticonvulsant activity in mouse assessed as bicuculline-induced death at 30 mg/kg, ip administered 30 mins before bicuculline challenge measured after 0.5 hrs; format: functional; conditions: route intraperitoneal
Summary of the method: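 Groups of 10 KunMing mice (18–22 g) were dosed i.p. with compound in DMSO. After 30 min they received bicuculline, 2.7 mg/kg s.c., injected within 15–45 min of preparation because of its instability. Mice were isolated and watched for at least 30 min, and clonic seizures, tonic seizures and lethality were recorded.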

Mus musculus [17] = assay: Anticonvulsant activity in mouse assessed as isoniazid-induced clonic seizures at 30 mg/kg, ip administered 30 mins before isoniazid challenge measured after 1 hr; format: functional; conditions: route intraperitoneal
Mus musculus [18] = assay: Anticonvulsant activity in mouse assessed as isoniazid-induced tonic seizures at 30 mg/kg, ip administered 30 mins before isoniazid challenge measured after 1 hr; format: functional; conditions: route intraperitoneal
Mus musculus [19] = assay: Anticonvulsant activity in mouse assessed as bicuculline-induced tonic seizures at 30 mg/kg, ip administered 30 mins before bicuculline challenge measured after 0.5 hrs; format: functional; conditions: route intraperitoneal; summary of the method: as §2
Mus musculus [20] = assay: Anticonvulsant activity in mouse assessed as pentylenetetrazole-induced tonic seizures at 30 mg/kg, ip administered 30 mins before pentylenetetrazole challenge measured after 0.5 hrs; format: functional; conditions: route intraperitoneal
Mus musculus [21] = assay: Anticonvulsant activity in mouse assessed as protection against maximal electroshock-induced seizures at 30 mg/kg, ip measured after 0.5 hrs; format: functional, organism-based; parameters: dose 30 mg/kg; summary of the method: as §1
Mus musculus [22] = assay: Anticonvulsant activity in mouse assessed as 3-mercaptopropionic acid-induced death at 30 mg/kg, ip administered 30 mins before 3-mercaptopropionic acid challenge measured after 0.5 hrs; format: functional; conditions: route intraperitoneal; summary of the method: as §3

Compound	Activity (Mus musculus [1])	ED50 (Mus musculus [2]) [mg/kg]	PI (Mus musculus [3])	Activity (Mus musculus [4])	TD50 [5] [mg/kg]	Activity (Mus musculus [6])	Activity (Mus musculus [7])	Activity (Mus musculus [8])	further results
Clc1ccccc1COc1ccc2c(c1)-c1nncn1CCO2	inactive	38.3	2.4	inactive	91.3	inactive	inactive	Active	
Fc1cccc(COc2ccc3c(c2)-c2nncn2CCO3)c1	inactive	23.7	3.2	inactive	76	inactive	inactive	Active	
CCOc1ccc2c(c1)-c1nncn1CCO2	inactive	> 100		inactive		inactive	inactive	Active	
CCCCCCOc1ccc2c(c1)-c1nncn1CCO2	inactive	10	6	inactive	60	inactive	inactive	Active	Activity (Mus musculus [9]): Active
Brc1cccc(COc2ccc3c(c2)-c2nncn2CCO3)c1	inactive	25	3.6	inactive	91.3	inactive	inactive	Active	
Brc1ccccc1COc1ccc2c(c1)-c1nncn1CCO2	inactive	41.7	2.6	inactive	110	inactive	inactive	Active	
NC(=O)N1c2ccccc2C=Cc2ccccc21 [CARBAMAZEPINE]			6.4						Activity (Mus musculus [10]): 100%; Activity (Mus musculus [11]): 100%; Activity (Mus musculus [12]): 0%; Activity (Mus musculus [13]): 100%; Activity (Mus musculus [14]): 100%; Activity (Mus musculus [15]): 0%; Activity (Mus musculus [16]): 20%; Activity (Mus musculus [17]): 60%; Activity (Mus musculus [18]): 0%; Activity (Mus musculus [19]): 0%; Activity (Mus musculus [20]): 0%
Clc1ccc(COc2ccc3c(c2)-c2nncn2CCO3)cc1	inactive	60	1.8	inactive	110	inactive	inactive	Active	
CCCCCCCOc1ccc2c(c1)-c1nncn1CCO2	inactive	6.9	9.5	inactive	65.7	inactive	inactive	Active	Activity (Mus musculus [10]): 100%; Activity (Mus musculus [11]): 100%; Activity (Mus musculus [12]): 0%; Activity (Mus musculus [21]): Active; Activity (Mus musculus [13]): 80%; Activity (Mus musculus [14]): 100%; Activity (Mus musculus [15]): 30%; Activity (Mus musculus [17]): 0%; Activity (Mus musculus [18]): 0%; Activity (Mus musculus [19]): 0%; Activity (Mus musculus [20]): 0%; Activity (Mus musculus [22]): 20%; Activity (Mus musculus [9]): Active
COc1ccc(COc2ccc3c(c2)-c2nncn2CCO3)cc1	inactive	> 100		inactive		inactive	inactive	Active	
CCCCOc1ccc2c(c1)-c1nncn1CCO2	inactive	11	4.2	inactive	45.6	inactive	inactive	Active	Activity (Mus musculus [9]): Active
